Bioassay records deposited in PubChem by several laboratories.
Compounds with a hit are over-represented: about 0.85% of the library has one in this group of screens.
OXTR agonist: agonists of human oxytocin receptor. AID 2435. activation, % at 3 µM. 320,000 compounds, 0.32% hits. CHO-OTR cells, Fluo-8 calcium fluorescence; normalized: DMSO 0%, oxytocin 100%;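 active means activation above the mean of all tested compounds plus 3 SD, cutoff set per screening run, cut at about 20% in these data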;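 further: peak over basal fluorescence ratio from a 100 s FLIPR kinetic read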
Target sequence (P30559 whole entry, looked up): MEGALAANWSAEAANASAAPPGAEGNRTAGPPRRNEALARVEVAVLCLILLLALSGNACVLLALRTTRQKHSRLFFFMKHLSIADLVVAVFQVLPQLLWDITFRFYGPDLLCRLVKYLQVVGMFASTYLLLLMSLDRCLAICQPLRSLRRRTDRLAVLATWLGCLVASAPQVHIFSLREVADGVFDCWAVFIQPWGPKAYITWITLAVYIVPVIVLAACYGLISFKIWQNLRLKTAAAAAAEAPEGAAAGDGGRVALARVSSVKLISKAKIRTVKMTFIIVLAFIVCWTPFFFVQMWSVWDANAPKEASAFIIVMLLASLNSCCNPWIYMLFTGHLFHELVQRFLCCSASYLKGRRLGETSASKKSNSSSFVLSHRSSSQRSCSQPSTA
OXTR potentiator: potentiates the human oxytocin receptor response; P30559; CHO-OTR cells, Fluo-8 calcium fluorescence, potentiator mode; 0% = oxytocin EC15, 100% = EC100; activation, % at 3 µM; 320,000 compounds, 0.061% hits; AID 2445;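 active means activation above that plate's cutoff, the mean activation of tested compounds plus 3 SD, cut at about 6.6% in these data, passing the limit was not always enough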;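 further: 100% uses oxytocin at 75 nM as the full agonist control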
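Assay system: CHO-OTR cells, human receptor / Also added: oxytocin at about EC15, sub-maximal agonist stimulus / Dosing: single dose, 3.0 µM nominal final compound concentration / Incubation: 6 min pre-incubation, 100 s read / Technique: Fluo-8 calcium dye fluorescence / Read-out: % activation vs EC15 and EC100 oxytocin / Benchmarks: EC15 oxytocin low, 75 nM oxytocin high / Replicates: singlicate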
CRFBP-R2 agonist: agonists of human CRF-binding protein/CRF-R2 receptor complex; HEK293 CRF-R2/CRF-BP, calcium dye fluorescence (FLIPR); percent of saturating CRF peptide response; activation, % at 13.2 µM; 350,000 compounds, 0.46% hits; AID 588473;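 active means activation of at least 50%, plus an integration ratio under a set limit after plate pattern correction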;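 further: plate controls were neutral control wells without compound for no effect and CRF at EC100 for full effect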
V1R ag counter: counter-screen for oxytocin receptor agonists: human V1a receptor agonists | P37288 | CHO-V1R cells, Fluo-8 calcium fluorescence, agonist mode; 0% DMSO, 100% 3 nM vasopressin | activation, % at 3 µM | 320,000 compounds, 0.25% hits;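 active means activation above the mean activation of all tested compounds plus 3 SD, per screening run, cut at about 20% in these data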;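 further: signal is peak over basal fluorescence ratio across a 100 second FLIPR read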
TRPN1 ag: activates the zebrafish TRPN1 channel; AID 1424; activation, % at 3 µM; 220,000 compounds, 0.18% hits; HEK293 zebrafish TRPN1-YFP, Fluo-8 calcium fluorescence; 100% = response to 87 µM carbachol;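 active means activation above its plate's cutoff, the mean activation of test wells on that plate plus 3 SD, cut at about 19% in these data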;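 further: 0% = DMSO alone and 100% = 87 µM carbachol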
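Control set: carbachol 87 µM as high control, DMSO as low control; system: HEK293 stable line with zebrafish TRPN1-YFP; read-out: % activation versus carbachol response; detection: intracellular calcium fluorescence with Fluo-8; doses: single test compound dose, 3 µM nominal, 0.3% DMSO; schedule: dye 1 h 37 °C plus 30 min RT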
TRPML3 ag: agonists of human TRPML3 channel; Q8TDD5; HEK293 TRPML3-YFP, Fluo-8 calcium fluorescence; 100% = the carbachol control signal; activation, % at 3 µM; 220,000 compounds, 0.29% hits; AID 1448;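 active means activation above its plate's cutoff, the mean activation of the plate's test wells plus 3 SD, cut at about 12% in these data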;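 further: 0% = DMSO only wells and 100% = carbachol wells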
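system = HEK293 cells stably carrying human TRPML3-YFP | doses = one concentration, 3 µM nominal, 0.3% DMSO | timing = dye loading 1 h 37 °C then 30 min ambient, 125 s read | detection = Fluo-8 calcium dye fluorescence, ex 470-495, em 515-575 nm | benchmarks = high control carbachol 87 µM, low control DMSO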
OXTR pot confirm: human OXTR potentiation, confirmation. shares compounds with OXTR potentiator. CHO-OTR cells, Fluo-8 calcium fluorescence; scaled from low-dose to maximal oxytocin. activation, % at 3 µM. 180 tested, under 10 active;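 active means mean percent activation over triplicates above a cutoff set from solvent-only control plates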;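 further: compounds tested in the presence of an EC15 dose of oxytocin; 0% = EC15 oxytocin with DMSO and 100% = EC100 oxytocin with DMSO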
V1aR agonist cf: human V1a receptor agonism, confirmation; shares compounds with V1R ag counter; CHO-V1R cells, Fluo-8 calcium fluorescence, agonist; 180 compounds, 20% hits; activation, % at 3 µM;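 active means average activation exceeds primary screen hit cutoff, cut at about 21% in these data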;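 further: peak over basal fluorescence ratio during a 100 s FLIPR read; 0% = DMSO only wells and 100% = 3 nM vasopressin wells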
OXTR counter: OXTR agonism, counter-screen for V1R agonists; AID 434969; 180 compounds, 10% hits; activation, % at 3 µM; shares compounds with V1R ag counter; CHO-OTR cells, Fluo-8 calcium fluorescence, agonist;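 active means mean activation over three repeats above the cutoff from the earlier oxytocin receptor agonist screen, cut at about 20% in these data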;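 further: peak over minimum fluorescence ratio within a 100 second FLIPR read; 0% = DMSO only wells and 100% = oxytocin high control wells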
* hit, by the source's call; · = not tested or not shown.

SMILES	OXTR agonist	OXTR potentiator	CRFBP-R2 agonist	V1R ag counter	TRPN1 ag	TRPML3 ag	OXTR pot confirm	others
Cc1cc(C)c(Cn2c(=O)[nH][nH]c2=O)cc1Cn1c(=O)[nH][nH]c1=O	·	·	0	·	·	·	·
CCC1NC(=O)c2ccccc2N1c1cccc(Cl)c1 (configuration not stated)	-2	-6	-2	-1	·	·	·
O=C(O)c1ccccc1NC(=O)C1CCCO1 (configuration not stated)	1	12*	-2	0	0	0	1
O=C(Cc1c(F)cccc1Cl)Nc1nc2ccccc2s1	1	-20	-1	22*	0	0	·	V1aR agonist cf=2;OXTR counter=-1
Cc1nn(Cc2c(Cl)cccc2Cl)c(C)c1NC(=O)c1cc(C(C)C)on1	3	-7	-4	27*	0	0	·	V1aR agonist cf=1;OXTR counter=14
COC(CNC(=O)c1cn(C)c2ccc(S(=O)(=O)N3CCOCC3)cc2c1=O)OC	0	-6	-1	0	·	·	·
O=C(NC(O)C(=O)c1ccccc1)c1ccc(F)cc1 (configuration not stated)	3	1	0	2	·	·	·
COc1ccc(Nc2nnc(-c3ccc(C)cc3)c3ccccc23)cc1C(=O)N1CCCCC1	-3	17*	-1	8	-2	0	5
CCCOc1ccc(N2C(=O)CC(N(CCc3ccc(OC)cc3)C(=O)c3ccccc3)C2=O)cc1 (configuration not stated)	-1	-4	0	1	-2	0	·
CC(CC(=O)N1CCN(c2cccc(Cl)c2)CC1)S(=O)(=O)c1ccc2c(c1)NC(=O)CO2 (configuration not stated)	17	-13	1	21*	·	·	·	V1aR agonist cf=7;OXTR counter=5
COc1cccc(NC(=O)C2CCCN2C(=O)NC2CCCCC2)c1 (configuration not stated)	1	-1	0	0	·	·	·
C[C@@H]1CN([C@@H](C)CO)C(=O)c2cc(NC(=O)Nc3ccccc3)ccc2O[C@H]1CN(C)C(=O)Nc1cccc2ccccc12	2	0	3	2	·	·	·
Cc1cc(C)cc(NC(=S)N2CCC(NC(=O)c3ccco3)CC2)c1	1	-5	-2	1	·	·	·
Cc1c(C(=O)NCc2ccccn2)oc2c(Cl)cccc12	1	13*	0	9	·	·	2
CCOc1ccc(S(=O)(=O)N(C)C2CCCCC2)cc1	-1	-14	0	-1	·	·	·
O=C(/C=C/c1cccs1)Nc1ccncc1	-1	13*	-2	-1	1	1	2
CNC(=O)c1c(NC(=O)c2cc(-c3cc(C)c(C)cc3O)n[nH]2)sc2c1CCCC2	1	6.6*	0	0	2	0	-10
COc1ccc(Nc2cc(C(=O)NCCCOC(C)C)c3ccccc3n2)c(OC)c1	0	-8	-3	25*	·	·	·	V1aR agonist cf=0;OXTR counter=-1
CCOc1ccc(OCC)c(Nc2cc(C)nc3ncnn23)c1	-1	16*	-2	0	0	-1	-7
COc1ccccc1S(=O)(=O)N(C)C[C@H]1Oc2ncc(Br)cc2C(=O)N([C@H](C)CO)C[C@H]1C	·	·	-1	·	·	·	·
O=C(NCc1ccco1)c1ccccc1NS(=O)(=O)c1ccc(Cl)s1	12	-9	15	8	2	3	·
CC1(C)CC(=O)C2=C(C1)Nc1ccccc1S2	-2	-5	2	0	2	0	·
COc1ccc(NC(=O)CN2C(=O)/C(=C3\SC(=S)N(C4CCS(=O)(=O)C4)C3=O)c3ccccc32)cc1 (configuration not stated)	-2	-1	-1	22*	1	1	·	V1aR agonist cf=0;OXTR counter=0
N#Cc1cc2nc(O)c(O)nc2cc1[N+](=O)[O-]	0	-7	2	-1	·	·	·
